According to ChEMBL document CHEMBL1671663, “In vivo characterization of the peptide deformylase inhibitor LBM415 in murine infection models” (Antimicrob Agents Chemother, 2009):
Values after ≈ are worked out from the molar mass of the structure shown.

Key:
Assay type in all cases: functional
Streptococcus pneumoniae [1] = test: Antimicrobial activity against Streptococcus pneumoniae ATCC 6301 by broth microdilution method
In short: (§1)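 MICs determined by broth microdilution following CLSI guidelines. Inocula came from overnight Mueller-Hinton broth (ATCC 49951, NB01021) or overnight Trypticase soy agar culture (ATCC 6301). ATCC 6303 and ATCC 700677 came from a 5-h log culture in Todd-Hewitt broth–30% horse serum.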

Staphylococcus aureus [2] = test: Antimicrobial activity against methicillin-susceptible Staphylococcus aureus ATCC 13709 by broth microdilution method
In short: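 MIC by broth microdilution following CLSI guidelines.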

Streptococcus pneumoniae [3] = test: Antimicrobial activity against Streptococcus pneumoniae ATCC 6303 infected in po dosed BALB/c mouse pneumonia model assessed as complete eradication of bacteria administered twice daily 3 days starting 16 hrs post infection; conditions: Streptococcus pneumoniae, ATCC 6303, po
In short: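 Anesthetized (ketamine/xylazine) female BALB/c mice (19 to 22 g) inoculated intranasally with 50 µl log-phase culture (1.4 × 10^5 CFU/mouse). Oral treatment, six mice per group, at 16, 27, 40, 51, 64 and 75 h postinfection; vehicle controls. Lungs harvested one day after last dose, homogenized, plated; log10 CFU/lung. Deaths assigned 9 log10 CFU/lung; Kruskal-Wallis with Dunn's test versus control.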

Staphylococcus aureus [4] = test: Antimicrobial activity against methicillin-susceptible Staphylococcus aureus ATCC 49951 by broth microdilution method; in short: as §1
Staphylococcus aureus [5] = test: Antimicrobial activity against methicillin-resistant Staphylococcus aureus NB01021 by broth microdilution method; in short: as §1
Streptococcus pneumoniae [6] = test: Antimicrobial activity against multiple drug-resistant Streptococcus pneumoniae ATCC 700677 by broth microdilution method; in short: as §1
Streptococcus pneumoniae [7] = test: Antimicrobial activity against Streptococcus pneumoniae ATCC 6303 by broth microdilution method; in short: as §1
Staphylococcus aureus [8] = test: Antimicrobial activity against methicillin-resistant Staphylococcus aureus NB01021 infected in sc dosed BALB/c mouse administered 0, 4, 23 hrs post infection
In short: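 Female BALB/c mice (19–23 g) infected intraperitoneally with MRSA NB01021 in 5% hog gastric mucin, 2.1 × 10^7 to 2.8 × 10^7 CFU/mouse (0.3 ml), 10–100× minimal lethal dose. Three dose levels, groups of 5–6; vehicle controls. Treatment 0, 4 and 23 h post-infection. Observed 8 days; ED50 with 95% CI by probit analysis of day-8 survival.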

Streptococcus pneumoniae [9] = test: Antimicrobial activity against multiple drug resistant Streptococcus pneumoniae ATCC 700677 infected in po dosed BALB/c mouse administered twice daily for 3 days; conditions: ATCC 700677, po, 72 h
In short: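 Female BALB/c mice (19–23 g) infected intraperitoneally with ATCC 700677 from a 5-h Todd-Hewitt–30% horse serum log culture, suspended in 5% hog mucin, 1.5 × 10^7 to 2 × 10^7 CFU/mouse. Groups of 5–6, typically three dose levels; vehicle controls. Dosed 1, 5, 17, 27, 42, 51 h post-infection. ED50 from day-8 survival by probit analysis, with 95% CI.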

Staphylococcus aureus [10] = test: Antimicrobial activity against methicillin susceptible Staphylococcus aureus ATCC 49951 infected in sc dosed NMRI mouse treated 1 and 5 hrs post infection; conditions: ATCC 49951, sc
In short: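 Intraperitoneal infection (0.3 ml/mouse, 10 to 100 times minimal lethal dose) with inoculum in 0.86% NaCl; ATCC 49951 grown overnight in Mueller-Hinton broth (1.7 × 10^7 to 2.2 × 10^7 CFU/mouse), ATCC 13709 in tryptic soy broth (7.3 × 10^7 to 2 × 10^8 CFU/mouse). Groups of 5 to 6 mice, typically three doses, treated 1 and 5 h postinfection; vehicle controls. ED50 by probit analysis of day-8 survival.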

Staphylococcus aureus [11] = test: Antimicrobial activity against methicillin susceptible Staphylococcus aureus ATCC 13709 infected in sc dosed NMRI mouse treated 1 and 5 hrs post infection; conditions: ATCC 13709, sc
In short: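 Systemic infection: ATCC 13709 grown overnight in tryptic soy broth and suspended in 0.86% NaCl. Given intraperitoneally at 7.3 × 10^7 to 2 × 10^8 CFU/mouse, 10–100× the minimal lethal dose, 0.3 ml/mouse. Groups of 5–6 mice, typically three dose levels; controls got vehicle. Dosed 1 and 5 h post-infection. Survival followed 8 days; ED50 (protection of 50%) with 95% CI by probit analysis of day-8 survival.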

SMILES	MIC (Streptococcus pneumoniae [1])	MIC (Staphylococcus aureus [2])	ED50 (Streptococcus pneumoniae [3])	MIC (Staphylococcus aureus [4])	MIC (Staphylococcus aureus [5])	MIC (Streptococcus pneumoniae [6])	MIC (Streptococcus pneumoniae [7])	ED50 (Staphylococcus aureus [8])	ED50 (Streptococcus pneumoniae [9])	ED50 (Staphylococcus aureus [10])	ED50 (Staphylococcus aureus [11])
COc1c(N2C[C@@H]3CCCN[C@@H]3C2)c(F)cc2c(=O)c(C(=O)O)cn(C3CC3)c12 [MOXIFLOXACIN]	0.5 µg/mL (≈ 1.25 µM)	≤ 0.03 µg/mL	14.3 mg/kg	0.06 µg/mL (≈ 0.149 µM)	1 µg/mL (≈ 2.49 µM)	≤ 0.06 µg/mL	0.5 µg/mL (≈ 1.25 µM)	–	–	–	–
CC1(C)S[C@@H]2[C@H](NC(=O)Cc3ccccc3)C(=O)N2[C@H]1C(=O)O [PENICILLIN G]	0.03 µg/mL (≈ 0.0897 µM)	≤ 0.125 µg/mL	–	≤ 0.125 µg/mL	64 µg/mL (≈ 191 µM)	32 µg/mL (≈ 95.7 µM)	0.06 µg/mL (≈ 0.179 µM)	> 135 mg/kg	–	–	–
CC1(C)S[C@@H]2[C@H](NC(=O)COc3ccccc3)C(=O)N2[C@H]1C(=O)O [PENICILLIN V]	–	–	–	–	–	–	–	–	> 60 mg/kg	–	–
CC[C@H]1OC(=O)[C@H](C)C(=O)[C@H](C)[C@@H](O[C@@H]2O[C@H](C)C[C@H](N(C)C)[C@H]2O)[C@](C)(OC)C[C@@H](C)C(=O)[C@H](C)[C@H]2N(CCCCn3cnc(-c4cccnc4)c3)C(=O)O[C@]12C [TELITHROMYCIN]	≤ 0.125 µg/mL	≤ 0.125 µg/mL	–	0.25 µg/mL (≈ 0.308 µM)	> 64 µg/mL	≤ 0.25 µg/mL	≤ 0.125 µg/mL	–	13.2 mg/kg	–	–
CN[C@H](CC(C)C)C(=O)N[C@H]1C(=O)N[C@@H](CC(N)=O)C(=O)N[C@H]2C(=O)N[C@H]3C(=O)N[C@H](C(=O)N[C@H](C(=O)O)c4cc(O)cc(O)c4-c4cc3ccc4O)[C@H](O)c3ccc(c(Cl)c3)Oc3cc2cc(c3O[C@@H]2O[C@H](CO)[C@@H](O)[C@H](O)[C@H]2O[C@H]2C[C@](C)(N)[C@H](O)[C@H](C)O2)Oc2ccc(cc2Cl)[C@H]1O [VANCOMYCIN]	0.5 µg/mL (≈ 0.345 µM)	–	–	–	–	≤ 0.125 µg/mL	0.5 µg/mL (≈ 0.345 µM)	2.5 mg/kg	–	1.5 mg/kg	2.8 mg/kg
